test system: Canis familiaris; test: Effect on arterial blood pressure (MAP) in anesthetized open-chest dogs at 0.875 mg/kg intravenous dose; type: functional, Canis lupus familiaris; conditions: not given
How it was run: (§1)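 Pentobarbital-anesthetized (45 mg/kg i.p.), ventilated mongrel dogs, open chest. MAP came from a femoral artery cannula, HR from a cardiotachometer triggered by the pressure pulse, and CF from a right-ventricle strain gauge. Compound in 10% DMF/saline or as the HCl salt in saline was infused iv in 3–4 stepwise rising doses, each over 5 min. Responses are % change from predrug control at the maximum dose given.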

In order of falling Change:
1. Cc1nc(O)nc2ccc(N3CCOCC3)cc12  -10%
2. COc1ccc2[nH]c(=O)nc(C)c2c1OC [BEMARINONE]  -16%

test system: Canis familiaris; test: Effect on arterial blood pressure (MAP) in anesthetized open-chest dogs at 1.875 mg/kg intravenous dose; type: functional, Canis lupus familiaris; conditions: not given; how it was run: as §1

In order of rising Change:
1. Cc1nc(O)nc2ccc3c(c12)OCO3  -14%
2. Nc1cc(-c2ccncc2)c[nH]c1=O [INAMRINONE]  -10%
3. COc1ccc2nc(O)ncc2c1OC  -9%
4. COc1cc2nc(O)nc(C)c2c(OC)c1OC  -9%
5. COc1cc2c(C)nc(O)nc2c(OC)c1OC  -4%
6. Cc1nc(O)nc2ccc(N3CCN(C)CC3)cc12  0%
7. COc1ccc2c(c(C)nc(=O)n2C)c1OC  6%
8. CCc1nc(O)nc2ccc(OC)c(OC)c12  9%
9. COc1cc2nc(O)nc(Cc3ccccc3)c2cc1OC  30%

test system: Canis familiaris; test: Effect on arterial blood pressure (MAP) in anesthetized open-chest dogs at 8.75 mg/kg intravenous dose; type: functional, Canis lupus familiaris; conditions: not given; how it was run: as §1

In order of rising Change:
1. CCc1nc(O)nc2cc(OC)c(OC)cc12  -28%
2. COc1cc2nc(O)nc(-c3ccccc3)c2cc1OC  -25%
3. COc1cc2nc(O)nc(C3CCCC3)c2cc1OC  -19%

test system: Canis familiaris; test: Effect on heart rate (HR) in anesthetized open-chest dogs at 0.875 mg/kg intravenous dose; type: functional, Canis lupus familiaris; conditions: not given; how it was run: as §1

In order of rising Change:
1. Cc1nc(O)nc2ccc(N3CCOCC3)cc12  13%
2. COc1ccc2[nH]c(=O)nc(C)c2c1OC [BEMARINONE]  20%

test system: Canis familiaris; test: Effect on heart rate (HR) in anesthetized open-chest dogs at 1.875 mg/kg intravenous dose; type: functional, Canis lupus familiaris; conditions: not given; how it was run: as §1

In order of falling Change:
1. CCc1nc(O)nc2ccc(OC)c(OC)c12  20%
2. Cc1nc(O)nc2ccc3c(c12)OCO3  13%
3. Nc1cc(-c2ccncc2)c[nH]c1=O [INAMRINONE]  12%
4. COc1ccc2nc(O)ncc2c1OC  10%
5. Cc1nc(O)nc2ccc(N3CCN(C)CC3)cc12  6%
6. COc1ccc2c(c(C)nc(=O)n2C)c1OC  5%
7. COc1cc2c(C)nc(O)nc2c(OC)c1OC  3%
8. COc1cc2nc(O)nc(Cc3ccccc3)c2cc1OC  3%
9. COc1cc2nc(O)nc(C)c2c(OC)c1OC  0%

test system: Canis familiaris; test: Effect on heart rate (HR) in anesthetized open-chest dogs at 8.75 mg/kg intravenous dose; type: functional, Canis lupus familiaris; conditions: not given; how it was run: as §1

In order of rising Change:
1. COc1cc2nc(O)nc(-c3ccccc3)c2cc1OC  7%
2. COc1cc2nc(O)nc(C3CCCC3)c2cc1OC  11%
3. CCc1nc(O)nc2cc(OC)c(OC)cc12  13%

test system: Canis familiaris; test: 50% increase in myocardial contractile force (CF) above control in anesthetized open-chest dogs at 0.875 mg/kg intravenous dose; type: functional; conditions: Canis lupus familiaris, Myocardium
How it was run: (§2)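 Anesthetized (pentobarbital 45 mg/kg i.p.), artificially respired mongrel dogs with right thoracotomy. Contractile force was read by a strain gauge on the right ventricle. Compound was given in 10% DMF in saline, or as the HCl salt in saline, by femoral vein infusion in 3–4 stepwise increasing doses, each over 5 min. ED50 (mg/kg iv) is the dose giving a 50% CF rise over control, taken from 3–4 point dose–response curves by graphic estimation (n = 1, 2 dogs) or linear regression (n ≥ 3).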

In order of falling ED50:
1. Cc1nc(O)nc2ccc(N3CCOCC3)cc12  0.7 mg/kg
2. COc1ccc2[nH]c(=O)nc(C)c2c1OC [BEMARINONE]  0.23 mg/kg

test system: Canis familiaris; test: 50% increase in myocardial contractile force (CF) above control in anesthetized open-chest dogs at 1.875 mg/kg intravenous dose; type: functional; conditions: Canis lupus familiaris, Myocardium; how it was run: as §2

COc1cc2c(C)nc(O)nc2c(OC)c1OC and COc1cc2nc(O)nc(C)c2c(OC)c1OC cannot be ordered by ED50: > 1.87 mg/kg for the first, > 1.87 mg/kg for the second.

Cc1nc(O)nc2ccc3c(c12)OCO3 and CCc1nc(O)nc2ccc(OC)c(OC)c12 are within 1.5-fold of each other in ED50: 0.69 mg/kg for the first, 0.51 mg/kg for the second.

Compared with Cc1nc(O)nc2ccc(N3CCN(C)CC3)cc12, COc1ccc2nc(O)ncc2c1OC is lower in ED50: > 1.87 mg/kg for the first, 1.64 mg/kg for the second.

Going from Nc1cc(-c2ccncc2)c[nH]c1=O [INAMRINONE] to COc1cc2nc(O)nc(Cc3ccccc3)c2cc1OC, the ED50 rises from 0.38 mg/kg to > 1.87 mg/kg.

For COc1ccc2c(c(C)nc(=O)n2C)c1OC, the ED50 was > 1.87 mg/kg.

test system: Canis familiaris; test: Effect on myocardial contractile force (CF) in anesthetized open-chest dogs at 0.875 mg/kg intravenous dose; type: functional, Canis lupus familiaris, Myocardium; conditions: not given; how it was run: as §1

In order of falling Change:
1. COc1ccc2[nH]c(=O)nc(C)c2c1OC [BEMARINONE]  114%
2. Cc1nc(O)nc2ccc(N3CCOCC3)cc12  59%

test system: Canis familiaris; test: Effect on myocardial contractile force (CF) in anesthetized open-chest dogs at 1.875 mg/kg intravenous dose; type: functional, Canis lupus familiaris, Myocardium; conditions: not given; how it was run: as §1

In order of rising Change:
1. COc1cc2c(C)nc(O)nc2c(OC)c1OC  10%
2. Cc1nc(O)nc2ccc(N3CCN(C)CC3)cc12  10%
3. COc1cc2nc(O)nc(C)c2c(OC)c1OC  11%
4. COc1ccc2c(c(C)nc(=O)n2C)c1OC  31%
5. COc1cc2nc(O)nc(Cc3ccccc3)c2cc1OC  33%
6. Cc1nc(O)nc2ccc3c(c12)OCO3  71%
7. COc1ccc2nc(O)ncc2c1OC  101%
8. CCc1nc(O)nc2ccc(OC)c(OC)c12  112%
9. Nc1cc(-c2ccncc2)c[nH]c1=O [INAMRINONE]  134%

test system: Canis familiaris; test: Effect on myocardial contractile force (CF) in anesthetized open-chest dogs at 8.75 mg/kg intravenous dose; type: functional, Canis lupus familiaris, Myocardium; conditions: not given; how it was run: as §1

In order of falling Change:
1. COc1cc2nc(O)nc(-c3ccccc3)c2cc1OC  106%
2. CCc1nc(O)nc2cc(OC)c(OC)cc12  82%
3. COc1cc2nc(O)nc(C3CCCC3)c2cc1OC  71%

test system: Canis familiaris; test: Effect that produces a 50% increase in myocardial contractile force (CF) above control in anesthetized open-chest dogs at 8.75 mg/kg intravenous dose; type: functional; conditions: Canis lupus familiaris, Myocardium; how it was run: as §2

Compared with CCc1nc(O)nc2cc(OC)c(OC)cc12, COc1cc2nc(O)nc(C3CCCC3)c2cc1OC is higher in ED50: 3.4 mg/kg for the first, > 8.75 mg/kg for the second.

Work on COc1cc2nc(O)nc(-c3ccccc3)c2cc1OC yielded an ED50 of 4.1 mg/kg.

molecular target: Phosphodiesterase 3 (Canis familiaris); test: Inhibitory activity against canine cardiac fraction III cyclic AMP phosphodiesterase (PDE III); conditions: not given

In order of falling IC50:
1. COc1cc2nc(O)nc(C3CCCC3)c2cc1OC  22 µM
2. COc1cc2nc(O)nc(-c3ccccc3)c2cc1OC  14 µM

molecular target: Phosphodiesterase 3 (Canis familiaris); test: Inhibition of canine cardiac fraction III cAMP phosphodiesterase (PDE 3) at 0.875 mg/kg intravenous dose; conditions: not given

Work on COc1ccc2[nH]c(=O)nc(C)c2c1OC [BEMARINONE] yielded an IC50 of 17 µM.

molecular target: Phosphodiesterase 3 (Canis familiaris); test: Inhibition of canine cardiac fraction III cAMP phosphodiesterase (PDE 3) at 1.875 mg/kg intravenous dose; conditions: not given

In order of falling IC50:
1. Cc1nc(O)nc2ccc(N3CCN(C)CC3)cc12  300 µM
2. CCc1nc(O)nc2ccc(OC)c(OC)c12  18 µM
3. COc1cc2nc(O)nc(Cc3ccccc3)c2cc1OC  13 µM
